Source: PubChem BioAssay
RGS4 inh = human RGS4 inhibition | AID 463165 | B-score at 10 µM | P49798 | HEK293 M3R/RGS4 inducible, Fluo-4 calcium flux; hits give high values; triggered by carbachol at its EC20 | actives 0.45% (n = 310,000);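 active = B-score, a plate-corrected calcium signal, over three deviations above library mean, with baseline fluorescence within five deviations of library mean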;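 also: RGS4 expression induced by doxycycline in cells with stable M3 receptor; B-score is computed from the integrated fluorescence ratio over baseline after carbachol; higher B-score means a larger calcium signal and so more RGS4 inhibition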
Target sequence (P49798 whole entry, looked up): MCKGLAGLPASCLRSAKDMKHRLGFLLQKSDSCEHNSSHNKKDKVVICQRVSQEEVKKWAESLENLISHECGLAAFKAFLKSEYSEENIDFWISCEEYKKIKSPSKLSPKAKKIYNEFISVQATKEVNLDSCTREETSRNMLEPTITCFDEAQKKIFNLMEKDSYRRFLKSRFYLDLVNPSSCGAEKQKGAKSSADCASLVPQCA
MrgX1 allo act = allosterically activates human MrgX1 receptor signaling | Q96LB2 | MrgX1-HEK293, Fluo-4 calcium flux, FDSS; hits give high values | B-score at 10 µM | actives 0.63% (n = 310,000) | AID 588675;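 active = plate-corrected calcium response at least 3 library SD above typical, normal starting fluorescence, not activating the receptor alone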;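 also: compound read alongside a low EC10 to EC30 dose of BAM8-22 agonist; peak minus trough fluorescence over baseline measured at the second addition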
Target sequence (Q96LB2 whole entry, looked up): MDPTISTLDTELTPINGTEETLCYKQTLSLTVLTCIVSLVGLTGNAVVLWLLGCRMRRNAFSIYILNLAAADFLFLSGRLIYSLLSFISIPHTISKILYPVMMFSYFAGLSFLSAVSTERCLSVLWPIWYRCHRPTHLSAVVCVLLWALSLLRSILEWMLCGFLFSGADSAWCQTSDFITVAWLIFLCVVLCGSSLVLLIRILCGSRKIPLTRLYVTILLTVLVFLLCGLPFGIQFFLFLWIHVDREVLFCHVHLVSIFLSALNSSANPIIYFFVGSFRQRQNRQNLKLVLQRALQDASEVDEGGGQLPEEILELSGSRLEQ
MrgX1 agonist = human MrgX1 receptor agonism, primary screen; AID 588627; MrgX1-HEK293 cells, Fluo-4 calcium fluorescence, agonist mode; hits give high values; actives 0.44% (n = 310,000); B-score at 10 µM;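 active = calcium response B-score plate-corrected fluorescence ratio at least 3 library SD, with starting fluorescence B-score inside 5 SD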
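Material: HEK293 cells stably expressing human MrgX1 receptor | Quantity: 15,000 cells per well | Times: Cells plated overnight, dye loaded 0.5 h 37 °C, 0.5 h room temperature | Measured by: Kinetic Fluo-4 NW fluorescence of intracellular calcium | Control set: Positive and negative controls per plate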
MrgX1 antagonist = antagonists of human MrgX1 receptor. Q96LB2. MRGX1-HEK293 calcium flux, Fluo-4, BAM8-22 antagonism; hits give low values. B-score at 10 µM. actives 1.3% (n = 310,000). AID 588676;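 active = calcium-response B-score plate-corrected more than 3 library SD below zero, starting fluorescence within 5 deviations, no agonist response on first addition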;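 also: peak minus trough fluorescence over baseline after final BAM8-22 challenge near maximal dose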
RGS4 pot = potentiators or activators of RGS4; HEK293 M3R/inducible RGS4, carbachol calcium flux Fluo4; hits give low values; B-score at 10 µM; actives 0.92% (n = 310,000);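 active = B-score of the integrated calcium signal more than 4 SD below the library mean, with starting fluorescence not abnormally high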;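 also: negative B-score means reduced calcium response which marks RGS4 activation or potentiation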
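Assay system: Inducible-RGS4 HEK293 cells carrying M3 receptor | Schedule: Compound preincubation 20 min at room temperature before agonist | Signal: Kinetic calcium fluorescence imaging with Fluo4-AM dye, 2 µM | Read-out basis: B score from integrated fluorescence ratio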
Each line names hits and unclear results; the compound was inactive in the other large screens. This is a sample that favours compounds with a hit; in the whole collection about 3.5% have one here.

O=C(NN1C(=O)/C(=C/c2ccc(O)c([N+](=O)[O-])c2)SC1=S)c1ccccc1Cl	none
Cc1ncc(CO)c(/C=N/NC(=S)Nc2ccc(Cl)c(Cl)c2)c1O	MrgX1 antagonist -9.57
CC1=NNC(=O)C1C(c1cccc(O)c1)C(C#N)C#N (stereo unspecified)	none
O=C(NCCN1CCOCC1)c1ccc2c(c1)N(Cc1ccccc1)C(=O)CS2	none
COc1ccc(NC(=O)/C=C/C(=O)O)c([N+](=O)[O-])c1	MrgX1 allo act 13.5
Cc1[nH]n(-c2ccccc2)c(=O)c1C(c1ccccc1[N+](=O)[O-])C(C#N)C#N (stereo unspecified)	MrgX1 agonist 35.9
CCc1ccc(NS(=O)(=O)c2c(C(=O)N3CCOCC3)c(C)n(C)c2C)cc1	none
Cc1nnc(SCc2cc([N+](=O)[O-])cc3c2OCOC3)[nH]c1=O	none
COc1ccc(Oc2nc(Oc3ccc(OC)cc3)nc(Oc3ccc(OC)cc3)n2)cc1	MrgX1 antagonist -6.5
COc1cc(/C=C(/C#N)C(=O)NC(C)c2ccccc2)cc(OC)c1O (stereo unspecified)	MrgX1 agonist 59
O=C(Nc1cccnc1)c1cc(-c2ccccc2)on1	none
O=C1/C(=C/C=C/c2ccccc2)Oc2c1ccc(O)c2CN1CCN(CCO)CC1	MrgX1 antagonist -5.68
Cc1c(NS(=O)(=O)c2cccc(C(=O)NCc3ccc(Cl)cc3)c2)c(=O)n(-c2ccccc2)n1C	MrgX1 antagonist -6
O=C1/C(=C/C=C/c2ccco2)SC(=S)N1c1ccc(O)cc1	MrgX1 allo act 16
COc1cc(N(C)C)c([N+](=O)[O-])cc1C(=O)NC(C)CNc1ccc([N+](=O)[O-])cc1Cl (stereo unspecified)	MrgX1 antagonist -6.13
O=C(c1ccco1)N1CCN(c2ncnc3sc4c(c23)CCC4)CC1	RGS4 pot -7.15
C/C(=N\Nc1cc(C)nc(NCc2ccccc2)n1)c1ccc([N+](=O)[O-])cc1	none
O=C1C=CC(=O)N1c1cccc(-c2ccccc2)c1	RGS4 pot -9.5
CCN(CC)CC(=O)N1c2ccccc2Sc2ccc(Cl)cc21	RGS4 pot -9.8
Cc1cc(S(=O)(=O)N2CCOCC2)ccc1OCC(=O)Nc1ccc(F)cc1F	none
Cn1c(Sc2ccccc2Cl)c(C=O)c2ccccc21	RGS4 pot -8.5
CCOC(=O)c1nn(-c2ccccc2)c2nc(-c3ccc(OC)cc3)c(C#N)c(=O)n12	MrgX1 antagonist -4.93
Cn1c(=O)c([N+](=O)[O-])c(NCC(O)c2ccccc2)c2ccccc21 (stereo unspecified)	MrgX1 antagonist -5.65
Cc1ccc2nc(/C(C#N)=C/c3ccc(-c4ccccc4C(=O)O)o3)[nH]c2c1	MrgX1 agonist 33
O=S(=O)(Nc1ccc(O)c2ccccc12)c1ccc(F)cc1	none
COc1cc2c(cc1NC(=S)Nc1cccc(C(F)(F)F)c1)oc1ccccc12	MrgX1 antagonist -5.69
O=C(Nc1cccc(C(=O)O)c1)/C(=C\c1ccc2c(c1)OCO2)NC(=O)c1ccccc1Cl	none
COc1cccc(C2=CC(c3ccccc3)n3ncnc3N2)c1 (stereo unspecified)	MrgX1 allo act 15.4
NC(CCCCc1ccccc1)c1cccc2ccccc12 (stereo unspecified)	MrgX1 agonist 60.9
CCCn1nc([N+](=O)[O-])c(C(C#N)c2nc3ccccc3s2)c(Cl)c1=O (stereo unspecified)	MrgX1 agonist 29
COc1ccccc1OC(C)C(=O)Nc1nc(-c2ccc(S(=O)(=O)N3CCOCC3)cc2)cs1 (stereo unspecified)	none
Cc1ccc2nc(SCC(=O)Nc3ccc(F)cc3F)nc(=O)n2c1	none
Cc1[nH]c(=O)nc(SCc2cccc(Cl)c2)c1C#N	none
C/C(=N\NC(=O)CC#N)c1ccc(Oc2ccccc2)cc1	none
Cc1cc2c(cc1S(=O)(=O)NCc1ccccc1)OCC(=O)N2	none
CCOC(=O)c1ccc2c(c1)n(CC)c(/C=C/N(C)c1ccccc1)[n+]2CC	MrgX1 antagonist -4.97
CN1CCCN(S(=O)(=O)c2cccc(C#N)c2)CC1	none
O=C(CCN1C(=O)S/C(=C\c2ccccc2)C1=O)N1CCOCC1	none
N#C/C(=C\C=C\c1ccccc1[N+](=O)[O-])C(=O)NC1CCCCC1	MrgX1 allo act 14
CC(C)C[C@H]1CN=C(Nc2ccccc2)N1CC1CCC(C(C)(C)C)CC1 (stereo partly specified)	MrgX1 allo act 6.9 (no result: RGS4 inh, RGS4 pot)
COc1cccc2cc(C(=O)NC3CC4CCC3C4)oc12 (stereo unspecified)	none
Cn1cccc1CC(=O)N/N=C/c1ccc(C(C)(C)C)cc1	none
COc1ccc2c(C)cc(N3CCN(Cc4ccccc4)CC3)nc2c1	none
COc1ccccc1CCN=C(N)NS(=O)(=O)c1ccccc1F	none
CCCCCn1c(SCc2ccncc2)nc2cc(C(=O)NCc3ccco3)ccc2c1=O	RGS4 pot -8
CC(=O)Nc1ccc(S(=O)(=O)NC2CC(=O)N(c3ccc(C)cc3)C2)cc1 (stereo unspecified)	none
CN(Cc1cccc(F)c1)C(=O)C(c1ccccc1)c1ccccc1	none
Cc1cc2nc(=O)c(/C=C3\C=Nc4ccccc43)c(N)n2o1	none
CN(C)CCCN1C(=O)c2cccc3c([N+](=O)[O-])ccc(c23)C1=O	MrgX1 antagonist -9.42 (no result: RGS4 inh, RGS4 pot)
O=C(NCc1cccc(Cl)c1)c1cccc(OC2CCN(C(=O)C3CC3)CC2)c1	MrgX1 antagonist -5.6
CCOC(=O)C1CCCN(C(=O)c2cc3ccc(OC)cc3[nH]2)C1 (stereo unspecified)	none
CCOc1cc(/C=C2/NC(=O)NC2=O)cc([N+](=O)[O-])c1O	MrgX1 antagonist -7.7
O=C(O)c1cccnc1SCc1cccc(Br)c1	none
CCN1/C(=C/C=C/c2sc3ccccc3[n+]2CC)Sc2ccccc21	MrgX1 antagonist -4.62, RGS4 pot -7.02
COc1ccc(-c2nn(-c3ccccc3)cc2/C=N/NC(=O)c2cccc(S(=O)(=O)Nc3ccccc3Cl)c2)cc1	MrgX1 antagonist -5
COc1cccc(-c2c(C(=O)N/N=C(\C)c3ccco3)nnn2-c2nonc2N)c1	none
CCOc1ccc(NC(=O)CSc2nnc(Cc3cccn3C)n2-c2ccc(OC)cc2)cc1	MrgX1 antagonist -5.7
Clc1ccc(-c2cn(-c3ccccc3)c3[n+]2CCS3)cc1	RGS4 pot -8.7
CC(C)Oc1ccc(C(=O)NC2(C(F)(F)F)NC(=O)N(CCCc3ccccc3)C2=O)cc1 (stereo unspecified)	RGS4 pot -7.11
CCn1ncc(/C=N\NC(=O)c2ccc3c(c2)c(C)c(C)n3Cc2ccccc2)c1C	none
CCOc1cccc(CN2CCCC(N3CCc4cc(OC)c(OC)cc4C3)C2)c1O (stereo unspecified)	none
